Records with an inconclusive call do not appear. Calls of active or inactive are those of the source. The rule behind the calls is not given here.

One experiment has as its system ldlA CHO mSR-BI C384S, [3H]cholesterol efflux to HDL. Kind of experiment: HDL-directed free cholesterol efflux, C384S receptor cells – cell-based, ldlA CHO, [3H]cholesterol, single point, dry powder, mechanism study for SR-BI HDL uptake inhibitor project (AID 588843).
Settings: not given
Summed up:
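Test system: Cys384S SR-BI ldlA CHO cells. Probe or stimulus: unlabelled HDL as cholesterol acceptor, 100 µg/mL final. Doses: test compound with 0.5% DMSO final in well. Incubation: 2-day [3H]cholesterol labelling, 1% FAF-BSA equilibration, 1-h pre-exposure, 2-h efflux. Measured by: liquid scintillation counting of [3H]cholesterol in medium and cells. Evaluation: % [3H]cholesterol effluxed to medium.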
`O=C(Nc1ccc(-c2nc3cc(NC(=O)c4ccc(NC(=O)c5cccc6ccccc56)cc4)ccc3[nH]2)cc1)c1ccc(NC(=O)c2cccc3ccccc23)cc1`: the outcome was active. Turning to `CCOC(=O)N1CCC(NC(=O)c2ccc3c(c2)N(Cc2ccc(F)cc2)CCS3)CC1`, the outcome was active.

Staying with this experiment, now noted: at 1 µM; stronger effect = lower value.
Consider `COc1ccc(-c2nnn(CC(=O)N(C3CCCCC3)C(C)C(=O)NC3CCCC3)n2)cc1OC` (centres undefined), for which the cholesterol efflux was 14.2%. With `O=C(Nc1ccc(-c2nc3ccc(NC(=O)c4ccccc4)cc3[nH]2)cc1)c1ccccc1`, the cholesterol efflux was 11.7%. In the case of `COc1cccc(-c2csc(N3CCN(C(=S)Nc4cccc(Cl)c4)CC3)n2)c1`, the cholesterol efflux is 16.6% (inactive). Still for that read-out and setting: under `O=C(Nc1ccc(Cl)cc1C(=O)c1ccc(Cl)cc1)c1cc(Br)ccc1NS(=O)(=O)c1ccc(Cl)cc1` stands 21.7% (inactive). On the same count and under the same terms, under `O=C(Nc1ccc(-c2nc3cc(NC(=O)c4ccccc4[N+](=O)[O-])ccc3o2)cc1)c1ccccc1[N+](=O)[O-]` stands 5.43%; under `Cc1cc(C)n(CC(=O)NC2CCCc3c2cnn3-c2ccc(C)c(C)c2)n1` (centres undefined), 17.2% (inactive); under `CC(C)OCCCNC(=O)c1ccc(C2SCC(=O)N2Cc2ccco2)cc1` (centres undefined), 18.9% (inactive). With `Cc1cc(SC(C)C(=O)Nc2ncc(Cl)cc2Cl)nc2ccccc12` (centres undefined), the cholesterol efflux is 15.5%.

Consider `O=C(Nc1cccc(NC(=O)c2cc([N+](=O)[O-])ccc2Cl)n1)c1cc([N+](=O)[O-])ccc1Cl`, for which the cholesterol efflux was 14.2%.

As for `CCC(=O)N1CCc2cc(-c3csc(NC(=O)c4ccco4)n3)ccc21`, the cholesterol efflux is 9.04%. Same read-out and setting: the value for `CC(OC(=O)c1cccc(NS(C)(=O)=O)c1)C(=O)Nc1ccc(N2CCOCC2)cc1` (centres undefined) was 10.3%; that for `Cc1ccc2oc(-c3cccc(NC(=O)c4cc(-n5cnnc5)ccc4Cl)c3)nc2c1` was 19.7% (inactive); that for `N#Cc1sc2nc(C3CC3)cc(-c3ccc(Cl)cc3)c2c1N` was 14.7%.

Take `CCOc1ccccc1/C=C/c1onc(C)c1S(=O)(=O)N1CCC(C(=O)NC(C)(C)C)CC1`: the cholesterol efflux is 7.29%. On the same count and under the same terms, the value for `O=C(Nc1cc(C(F)(F)F)ccc1Cl)c1ccccc1NS(=O)(=O)c1ccc(Cl)cc1` was 21.7% (inactive). On the same count and under the same terms, the value for `Cc1ccc(-c2nnc(N3CCC(C)CC3)c3ccccc23)cc1C` was 20.5% (inactive). As to `Cc1cc(C)c2c(c1)NC(c1cc3c(cc1Br)OCO3)C1CC=CC21` (centres undefined), the cholesterol efflux was 19% (inactive). Turning to `COc1ccc(OC)c(CCNC(=O)c2ccc3c(c2)N(Cc2ccc(F)cc2)CCS3)c1`, the cholesterol efflux was 16.9% (inactive). As to `CCn1c(COc2c(C)cccc2C)nnc1SCC(=O)N1CCN(c2ccccc2)CC1`, the cholesterol efflux was 17.1% (inactive). On the same count and under the same terms, under `O=C(Nc1ccccc1Cl)c1ccccc1NS(=O)(=O)c1ccccc1` stands 21% (inactive); under `Cc1ccccc1NC(=O)NCC1CCN(c2ccc(S(=O)(=O)N3CCOCC3)cc2)CC1`, 18.4% (inactive). On the same count and under the same terms, under `COC(=O)c1cn(C(=O)c2cccc3ccccc23)c2ccccc12` stands 19.2% (inactive); under `CCOc1ccc(NC(=O)CN2CCN(CC(=O)Nc3cc(OC)cc(OC)c3)CC2)cc1`, 17.9% (inactive).

With `O=C(Nc1cc(Cl)ccc1Cl)c1cc(Br)ccc1NS(=O)(=O)c1ccc(Cl)c([N+](=O)[O-])c1`, the cholesterol efflux was 20.5% (inactive). On the same count and under the same terms, the value for `Cc1cc(C(=O)C(C)OC(=O)C2=NNC(=O)CC2)c(C)n1-c1ccc(OC(F)F)cc1` (centres undefined) was 16.5% (inactive); that for `O=C(Nc1ccc(-c2nc3cc(NC(=O)c4ccccc4Cl)ccc3o2)cc1)c1ccccc1Cl` was 5.15%; that for `COc1ccc([C@H]2CC(=O)C=C(c3cccc4c3sc3ccccc34)C2)cc1OC` was 18.7% (inactive).

The same experiment, now with this note: measured here: second test run; at 1 µM; stronger effect = lower value.
Compound `COc1ccc(-c2nnn(CC(=O)N(C3CCCCC3)C(C)C(=O)NC3CCCC3)n2)cc1OC` (centres undefined) came in with a cholesterol efflux of 7.04%.

In the case of `O=C(Nc1ccc(-c2nc3cc(NC(=O)c4ccccc4[N+](=O)[O-])ccc3o2)cc1)c1ccccc1[N+](=O)[O-]`, the cholesterol efflux came out at 3.07%. The same measure, in the same setting: the value for `CCC(=O)N1CCc2cc(-c3csc(NC(=O)c4ccco4)n3)ccc21` was 7.93%. Still for that read-out and setting: under `O=C(Nc1ccc(-c2nc3cc(NC(=O)c4ccc(NC(=O)c5cccc6ccccc56)cc4)ccc3[nH]2)cc1)c1ccc(NC(=O)c2cccc3ccccc23)cc1` stands 7.85%. Still for that read-out and setting: the value for `CCOC(=O)N1CCC(NC(=O)c2ccc3c(c2)N(Cc2ccc(F)cc2)CCS3)CC1` was 7.46%.

For the origin of these results see PubChem BioAssay AID588843 (Broad Institute, 2011).
